Reference: ChEMBL document CHEMBL1122938, “Ribavirin, tiazofurin, and selenazofurin: mononucleotides and nicotinamide adenine dinucleotide analogues. Synthesis, structure, and interactions with IMP dehydrogenase” (J Med Chem, 1985)

Columns and labels:
[1] = Uncompetitive (mixed) inhibitory activity against Inosine-5'-monophosphate dehydrogenase using NAD as viable substrate
[2] = Uncompetitive Inhibitory activity against Inosine-5'-monophosphate dehydrogenase using IMP as viable substrate
[3] = Cytotoxicity against P388 cells in culture; format: cell-based; conditions: mouse, read-out: ID50 (the source's name)
In short: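 P388 cells in log-phase growth exposed in culture to each monophosphate or dinucleotide.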

[4] = Noncompetitive inhibitory activity against Inosine-5'-monophosphate dehydrogenase using NAD as viable substrate
[5] = Inhibitory activity against Inosine-5'-monophosphate dehydrogenase using IMP as viable substrate; Inactive.
[6] = Inhibitory activity against Inosine-5'-monophosphate dehydrogenase using NAD as viable substrate; Inactive.
[7] = Noncompetitive Inhibitory activity against Inosine-5'-monophosphate dehydrogenase using IMP as viable substrate
[8] = Noncompetitive inhibitory activity against Inosine-5'-monophosphate dehydrogenase using NAD as viable substrate
[9] = Competitive Inhibitory activity against Inosine-5'-monophosphate dehydrogenase using IMP as viable substrate
[10] = Inhibitory activity against Inosine-5'-monophosphate dehydrogenase using NAD as viable substrate; Inactive
[11] = Inhibitory activity against Inosine-5'-monophosphate dehydrogenase using IMP as viable substrate; Inactive

## NC(=O)c1c[se]c([C@H]2O[C@@H](COP(=O)(O)OP(=O)(O)OC[C@H]3O[C@@H](c4nc(C(N)=O)c[se]4)[C@H](O)[C@@H]3O)[C@H](O)[C@@H]2O)n1
[1]
  Ki: 240 µM
[2]
  Ki: 190 µM
[3]
  CC50: 0.6 µM

## NC(=O)c1csc([C@H]2O[C@@H](COP(=O)(O)OP(=O)(O)OC[C@H]3O[C@@H](n4cnc5c(N)ncnc54)[C@H](O)[C@@H]3O)[C@H](O)[C@@H]2O)n1
[4]
  Ki: 0.24 µM
[2]
  Ki: 0.13 µM
[3]
  CC50: 7.5 µM

## NC(=O)c1c[se]c(C2O[C@@H](COP(=O)(O)OP(=O)(O)OC[C@H]3OC(n4cnc5c(N)ncnc54)[C@H](O)[C@@H]3O)[C@H](O)[C@@H]2O)n1 (stereo not given in full)
[4]
  Ki: 0.04 µM
[2]
  Ki: 0.05 µM
[3]
  CC50: 9.8 µM

## NC(=O)c1ncn([C@@H]2O[C@H](COP(=O)(O)O)[C@@H](O)[C@H]2O)c1N
[5]
  Ki: Not Active
[6]
  Ki: Not Active
[3]
  CC50: > 220 µM

## NC(=O)c1c[se]c([C@@H]2O[C@H](COP(=O)(O)O)[C@@H](O)[C@H]2O)n1
[7]
  Ki: 170 µM
[8]
  Ki: 470 µM
[3]
  CC50: 1.4 µM

## NC(=O)c1csc([C@@H]2O[C@H](COP(=O)(O)O)[C@@H](O)[C@H]2O)n1
[7]
  Ki: 265 µM
[8]
  Ki: 405 µM
[3]
  CC50: 10 µM

## NC(=O)c1ncn(C2O[C@H](COP(=O)(O)OP(=O)(O)OC[C@H]3OC(n4cnc5c(N)ncnc54)[C@H](O)[C@@H]3O)[C@H](O)[C@@H]2O)n1 (stereo not given in full)
[4]
  Ki: 235 µM
[7]
  Ki: 148 µM
[3]
  CC50: 40 µM

## NC(=O)c1ncn([C@@H]2O[C@H](COP(=O)(O)O)[C@@H](O)[C@H]2O)n1 [RIBAVIRIN MONOPHOSPHATE]
[4]
  Ki: 2.24 µM
[9]
  Ki: 4.18 µM
[3]
  CC50: 65 µM

## NC(=O)c1csc([C@H]2O[C@@H](COP(=O)(O)OP(=O)(O)OC[C@H]3O[C@@H](c4nc(C(N)=O)cs4)[C@H](O)[C@@H]3O)[C@H](O)[C@@H]2O)n1
[1]
  Ki: 370 µM
[2]
  Ki: 140 µM
[3]
  CC50: 4.6 µM

## NC(=O)c1ncn(C2O[C@H](COP(=O)(O)OP(=O)(O)OC[C@H]3OC(n4cnc5c(N)ncnc54)[C@H](O)[C@@H]3O)[C@H](O)[C@@H]2O)c1N (stereo not given in full)
[10]
  Ki: Not Active
[3]
  CC50: 78 µM
[11]
  Ki: Not Active
